Data from ChEMBL document CHEMBL2046313, “Discovery and evaluation of a non-Zn chelating, selective matrix metalloproteinase 13 (MMP-13) inhibitor for potential intra-articular treatment of osteoarthritis” (J Med Chem, 2012).

Tests used:
Matrilysin = molecular target: T1, Matrilysin (Homo sapiens, UniProt P09237); test: Inhibition of human recombinant MMP7 using MCA-Pro-Leu-Gly-Leu-Dpa-Ala-Arg-NH2.AcOH as substrate preincubated for 10 mins measured by fluorescence analysis
T1 sequence (P09237 whole entry): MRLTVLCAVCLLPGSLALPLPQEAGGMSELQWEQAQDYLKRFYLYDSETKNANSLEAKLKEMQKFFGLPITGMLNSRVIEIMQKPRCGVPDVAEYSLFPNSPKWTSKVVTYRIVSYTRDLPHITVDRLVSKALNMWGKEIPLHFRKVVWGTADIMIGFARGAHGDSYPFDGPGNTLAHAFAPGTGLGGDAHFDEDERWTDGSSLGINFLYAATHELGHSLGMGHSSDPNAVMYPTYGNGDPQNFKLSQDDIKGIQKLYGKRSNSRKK
Procedure, shortened: (§1)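 Catalytic domains of recombinant human MMPs were assayed with fluorogenic OmniMMP substrate in 50 mM Tris-HCl pH 7.5, 150 mM NaCl, 5 mM CaCl₂, 0.05% Brij-35. Enzyme was 1–10 nM and substrate 4–10 μM, optimized per assay. Enzyme was preincubated 10 min with varying inhibitor concentrations, and IC50 was calculated from runs done at least in duplicate.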

[1] = molecular target: Matrix metalloproteinase-14 (Homo sapiens, UniProt P50281); test: Inhibition of human recombinant MMP14 using MCA-Pro-Leu-Gly-Leu-Dpa-Ala-Arg-NH2.AcOH as substrate preincubated for 10 mins measured by fluorescence analysis; procedure, shortened: as §1
Rattus norvegicus [2] = organism: Rattus norvegicus; test: Chondroprotective activity in Sprague-Dawley rat cartilage assessed as inhibition of MMP13-mediated C1,C2 release at 0.5 mg/joint, ia measured on day 7 by ELISA; format: functional
Procedure, shortened: (§2)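 Male Sprague-Dawley rats (175−200 g, three per group) received one IA injection of 50 μL PBS holding 10 mg/mL suspension (sonicated, vortexed) into right knee. They were killed at 1, 7, 14 or 21 days, and tibial cartilage was collected. Cartilage was then challenged with 10 μg/mL APMA-activated human MMP-13 for 24 h at 37 °C in Tris pH 7.5. The reaction was stopped with 10 mM EDTA, and released C1,2C was measured by ELISA. Vehicle cartilage incubated with or without MMP-13 defined 100% and 0%.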

Interstitial collagenase = molecular target: T2, Interstitial collagenase (Homo sapiens, UniProt P03956); test: Inhibition of human recombinant MMP1 using MCA-Pro-Leu-Gly-Leu-Dpa-Ala-Arg-NH2.AcOH as substrate preincubated for 10 mins measured by fluorescence analysis; procedure, shortened: as §1
T2 sequence (P03956 whole entry): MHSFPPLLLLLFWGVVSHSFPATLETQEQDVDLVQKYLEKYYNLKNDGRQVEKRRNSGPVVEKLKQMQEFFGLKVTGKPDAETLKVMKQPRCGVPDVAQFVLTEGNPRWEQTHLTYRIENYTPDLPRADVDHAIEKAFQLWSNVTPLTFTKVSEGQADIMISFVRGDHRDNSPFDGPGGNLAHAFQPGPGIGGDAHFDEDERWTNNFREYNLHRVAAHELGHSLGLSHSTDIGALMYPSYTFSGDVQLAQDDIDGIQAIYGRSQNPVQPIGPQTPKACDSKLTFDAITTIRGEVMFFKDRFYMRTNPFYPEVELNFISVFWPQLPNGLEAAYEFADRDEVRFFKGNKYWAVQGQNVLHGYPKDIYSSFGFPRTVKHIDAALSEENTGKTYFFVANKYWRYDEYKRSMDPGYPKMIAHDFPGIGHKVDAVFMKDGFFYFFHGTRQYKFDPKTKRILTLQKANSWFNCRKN

Collagenase 3 = Collagenase 3 (Homo sapiens, UniProt P45452); test: Inhibition of human recombinant MMP13 using MCA-Pro-Cha-Gly-Nva-His-Ala-Dpa-NH2 as substrate preincubated for 10 mins measured by fluorescence analysis
Procedure, shortened: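 Catalytic domain of recombinant human MMP-13 was assayed with fluorogenic substrate in 50 mM Tris-HCl pH 7.5, 150 mM NaCl, 5 mM CaCl₂, 0.05% Brij-35. Enzyme was 1–10 nM and substrate 4–10 μM. It was preincubated 10 min with varying inhibitor concentrations, and IC50 came from at least duplicate runs.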

[3] = molecular target: T3, A disintegrin and metalloproteinase with thrombospondin motifs 4 (Homo sapiens, UniProt O75173); test: Inhibition of human recombinant aggrecanase 1 using aggrecan-IGD as substrate measured after 15 mins by ELISA
T3 sequence (O75173 whole entry): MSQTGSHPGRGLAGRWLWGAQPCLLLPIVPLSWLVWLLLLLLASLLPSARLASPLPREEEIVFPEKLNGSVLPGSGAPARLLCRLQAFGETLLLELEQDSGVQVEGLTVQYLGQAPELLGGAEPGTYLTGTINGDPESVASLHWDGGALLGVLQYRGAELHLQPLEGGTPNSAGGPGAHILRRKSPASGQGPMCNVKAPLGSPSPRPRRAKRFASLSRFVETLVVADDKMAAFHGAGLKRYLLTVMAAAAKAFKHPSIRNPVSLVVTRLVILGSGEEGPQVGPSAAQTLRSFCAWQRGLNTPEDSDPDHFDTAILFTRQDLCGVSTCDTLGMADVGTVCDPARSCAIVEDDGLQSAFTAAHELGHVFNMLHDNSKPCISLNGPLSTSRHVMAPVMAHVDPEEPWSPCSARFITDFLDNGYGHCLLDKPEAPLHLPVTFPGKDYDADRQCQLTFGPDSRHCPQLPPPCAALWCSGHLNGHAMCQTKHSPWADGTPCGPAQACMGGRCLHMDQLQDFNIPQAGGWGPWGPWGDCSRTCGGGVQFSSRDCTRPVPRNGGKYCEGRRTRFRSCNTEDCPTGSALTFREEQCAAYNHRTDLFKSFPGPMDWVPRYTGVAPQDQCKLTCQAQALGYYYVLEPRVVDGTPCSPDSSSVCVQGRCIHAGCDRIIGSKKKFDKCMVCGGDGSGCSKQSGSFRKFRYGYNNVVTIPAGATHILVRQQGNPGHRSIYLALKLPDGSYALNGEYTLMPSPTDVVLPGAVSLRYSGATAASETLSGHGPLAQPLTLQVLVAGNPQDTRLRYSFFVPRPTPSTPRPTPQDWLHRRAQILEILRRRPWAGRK
Procedure, shortened: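 Aggrecanase-1 was run in 50 mM Tris-HCl pH 7.5, 150 mM NaCl, 5 mM CaCl₂, 0.05% Brij-35, with 100 nM recombinant human aggrecan interglobular domain as substrate, for 15 min at 37 °C. The reaction was stopped with EDTA, and ARGSVIL neoepitopes were quantified by ELISA.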

Neutrophil collagenase = Neutrophil collagenase (Homo sapiens, UniProt P22894); test: Inhibition of human recombinant MMP8 using MCA-Pro-Leu-Gly-Leu-Dpa-Ala-Arg-NH2.AcOH as substrate preincubated for 10 mins measured by fluorescence analysis; procedure, shortened: as §1
Neutrophil collagenase, sequence (P22894 whole entry): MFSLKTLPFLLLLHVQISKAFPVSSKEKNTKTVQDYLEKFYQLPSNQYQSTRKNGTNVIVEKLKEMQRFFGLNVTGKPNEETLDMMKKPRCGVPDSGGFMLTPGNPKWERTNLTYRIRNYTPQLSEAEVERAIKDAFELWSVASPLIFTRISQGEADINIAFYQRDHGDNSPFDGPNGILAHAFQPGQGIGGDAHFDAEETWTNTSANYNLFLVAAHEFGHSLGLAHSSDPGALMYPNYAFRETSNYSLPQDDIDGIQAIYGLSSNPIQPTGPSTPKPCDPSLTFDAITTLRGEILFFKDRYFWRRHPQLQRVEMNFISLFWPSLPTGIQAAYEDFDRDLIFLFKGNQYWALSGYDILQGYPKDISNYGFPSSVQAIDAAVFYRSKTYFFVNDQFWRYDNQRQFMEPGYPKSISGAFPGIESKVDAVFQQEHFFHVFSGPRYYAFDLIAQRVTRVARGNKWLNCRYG

[4] = molecular target: Macrophage metalloelastase (Homo sapiens, UniProt P39900); test: Inhibition of human recombinant MMP12 using MCA-Pro-Leu-Gly-Leu-Dpa-Ala-Arg-NH2.AcOH as substrate preincubated for 10 mins measured by fluorescence analysis; procedure, shortened: as §1
Macrophage metalloelastase, sequence (P39900 whole entry): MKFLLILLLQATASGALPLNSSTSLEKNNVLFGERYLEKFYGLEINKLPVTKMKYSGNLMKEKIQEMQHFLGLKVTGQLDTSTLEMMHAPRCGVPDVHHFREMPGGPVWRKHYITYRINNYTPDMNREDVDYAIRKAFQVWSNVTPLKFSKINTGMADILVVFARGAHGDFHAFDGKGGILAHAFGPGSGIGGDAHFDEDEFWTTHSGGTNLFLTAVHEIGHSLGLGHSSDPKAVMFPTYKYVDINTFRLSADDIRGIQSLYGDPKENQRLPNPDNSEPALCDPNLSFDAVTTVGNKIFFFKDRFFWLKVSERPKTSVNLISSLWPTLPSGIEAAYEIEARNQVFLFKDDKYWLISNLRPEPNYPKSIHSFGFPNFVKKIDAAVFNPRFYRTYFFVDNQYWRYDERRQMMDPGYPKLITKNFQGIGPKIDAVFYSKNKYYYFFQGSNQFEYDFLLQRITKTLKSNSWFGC

[5] = molecular target: Matrix metalloproteinase-9 (Homo sapiens, UniProt P14780); test: Inhibition of human recombinant MMP9 using MCA-Pro-Leu-Gly-Leu-Dpa-Ala-Arg-NH2.AcOH as substrate preincubated for 10 mins measured by fluorescence analysis; procedure, shortened: as §1
Matrix metalloproteinase-9, sequence (P14780 whole entry, the tested form may be a part): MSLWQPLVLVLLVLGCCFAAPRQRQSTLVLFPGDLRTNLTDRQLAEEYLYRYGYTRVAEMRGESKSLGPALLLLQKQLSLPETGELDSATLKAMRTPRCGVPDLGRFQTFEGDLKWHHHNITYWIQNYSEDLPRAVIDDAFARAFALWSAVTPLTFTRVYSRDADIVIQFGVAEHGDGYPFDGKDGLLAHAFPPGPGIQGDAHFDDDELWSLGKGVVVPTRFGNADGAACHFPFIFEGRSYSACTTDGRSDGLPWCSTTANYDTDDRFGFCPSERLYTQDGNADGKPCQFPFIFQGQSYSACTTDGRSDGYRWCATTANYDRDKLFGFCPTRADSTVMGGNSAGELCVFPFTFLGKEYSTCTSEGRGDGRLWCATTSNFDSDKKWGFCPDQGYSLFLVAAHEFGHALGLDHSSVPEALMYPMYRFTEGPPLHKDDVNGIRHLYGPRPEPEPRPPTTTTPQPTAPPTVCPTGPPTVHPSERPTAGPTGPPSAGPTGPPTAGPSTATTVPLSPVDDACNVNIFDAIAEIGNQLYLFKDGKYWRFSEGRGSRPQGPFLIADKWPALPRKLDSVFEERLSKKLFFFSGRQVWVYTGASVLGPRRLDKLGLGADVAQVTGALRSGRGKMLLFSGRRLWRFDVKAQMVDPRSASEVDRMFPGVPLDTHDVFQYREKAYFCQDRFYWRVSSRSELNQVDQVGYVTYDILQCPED

[6] = molecular target: Disintegrin and metalloproteinase domain-containing protein 17 (Homo sapiens, UniProt P78536); test: Inhibition of human recombinant TACE using MCA-Pro-Leu-Ala-Gln-Ala-Val-Dpa-Arg-Ser-Ser-Ser-Arg-NH2 as substrate preincubated for 10 mins measured by fluorescence analysis
Disintegrin and metalloproteinase domain-containing protein 17, sequence (P78536 whole entry, the tested form may be a part): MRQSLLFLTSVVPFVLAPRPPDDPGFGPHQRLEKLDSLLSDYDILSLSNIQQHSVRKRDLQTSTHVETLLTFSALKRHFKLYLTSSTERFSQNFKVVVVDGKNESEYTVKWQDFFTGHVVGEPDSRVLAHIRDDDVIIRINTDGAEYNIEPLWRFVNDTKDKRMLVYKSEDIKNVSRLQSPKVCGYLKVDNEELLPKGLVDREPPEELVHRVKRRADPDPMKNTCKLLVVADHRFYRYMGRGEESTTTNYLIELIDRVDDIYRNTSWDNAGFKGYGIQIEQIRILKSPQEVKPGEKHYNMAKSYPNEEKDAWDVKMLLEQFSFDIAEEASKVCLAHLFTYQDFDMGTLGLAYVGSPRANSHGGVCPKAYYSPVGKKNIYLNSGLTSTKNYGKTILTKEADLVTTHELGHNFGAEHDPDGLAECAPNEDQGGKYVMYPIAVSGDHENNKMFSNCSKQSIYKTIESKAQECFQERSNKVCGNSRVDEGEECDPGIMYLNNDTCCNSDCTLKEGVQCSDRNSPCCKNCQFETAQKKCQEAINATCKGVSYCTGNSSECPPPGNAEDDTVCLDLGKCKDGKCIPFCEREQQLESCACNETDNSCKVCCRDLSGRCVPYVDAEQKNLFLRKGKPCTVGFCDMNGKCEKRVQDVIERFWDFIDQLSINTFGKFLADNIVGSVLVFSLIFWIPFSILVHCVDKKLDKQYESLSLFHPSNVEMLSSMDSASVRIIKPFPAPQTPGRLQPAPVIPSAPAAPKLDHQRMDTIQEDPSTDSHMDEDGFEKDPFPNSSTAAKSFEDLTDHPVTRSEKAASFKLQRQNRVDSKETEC
Procedure, shortened: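 Recombinant human TACE was assayed with its fluorogenic peptide substrate in 25 mM Tris-HCl pH 9, 1.25 μM Zn(OAc)₂, 0.005% Brij-35. Enzyme was 1–10 nM and substrate 4–10 μM. Enzyme was preincubated 10 min with varying inhibitor concentrations, and IC50 came from at least duplicate runs.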

[7] = molecular target: 72 kDa type IV collagenase (Homo sapiens, UniProt P08253); test: Inhibition of human recombinant MMP2 using MCA-Pro-Leu-Gly-Leu-Dpa-Ala-Arg-NH2.AcOH as substrate preincubated for 10 mins measured by fluorescence analysis; procedure, shortened: as §1
72 kDa type IV collagenase, sequence (P08253 whole entry): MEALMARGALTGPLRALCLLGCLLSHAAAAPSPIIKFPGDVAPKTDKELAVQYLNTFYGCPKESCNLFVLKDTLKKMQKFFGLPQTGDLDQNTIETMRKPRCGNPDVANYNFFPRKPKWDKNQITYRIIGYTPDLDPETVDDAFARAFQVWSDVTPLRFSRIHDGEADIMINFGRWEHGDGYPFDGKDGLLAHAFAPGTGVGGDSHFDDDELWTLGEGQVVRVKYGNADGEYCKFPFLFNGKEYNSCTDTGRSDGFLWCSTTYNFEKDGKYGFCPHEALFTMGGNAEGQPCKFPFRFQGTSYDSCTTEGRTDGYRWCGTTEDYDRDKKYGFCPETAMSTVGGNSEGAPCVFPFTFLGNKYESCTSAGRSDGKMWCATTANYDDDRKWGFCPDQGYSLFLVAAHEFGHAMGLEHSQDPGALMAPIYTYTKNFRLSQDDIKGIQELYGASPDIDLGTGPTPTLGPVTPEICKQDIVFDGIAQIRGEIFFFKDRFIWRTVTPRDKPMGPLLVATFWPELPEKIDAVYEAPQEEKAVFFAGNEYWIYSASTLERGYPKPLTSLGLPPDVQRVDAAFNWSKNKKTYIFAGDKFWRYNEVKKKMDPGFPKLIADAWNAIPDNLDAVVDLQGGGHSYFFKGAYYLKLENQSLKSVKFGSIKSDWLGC

Stromelysin-1 = Stromelysin-1 (Homo sapiens, UniProt P08254); test: Inhibition of human recombinant MMP3 using MCAArg-Pro-Lys-Pro-Val-Glu-Nva-Trp-Arg-Lys(DNP)-NH2 as substrate preincubated for 10 mins measured by fluorescence analysis
Stromelysin-1, sequence (P08254 whole entry, the tested form may be a part): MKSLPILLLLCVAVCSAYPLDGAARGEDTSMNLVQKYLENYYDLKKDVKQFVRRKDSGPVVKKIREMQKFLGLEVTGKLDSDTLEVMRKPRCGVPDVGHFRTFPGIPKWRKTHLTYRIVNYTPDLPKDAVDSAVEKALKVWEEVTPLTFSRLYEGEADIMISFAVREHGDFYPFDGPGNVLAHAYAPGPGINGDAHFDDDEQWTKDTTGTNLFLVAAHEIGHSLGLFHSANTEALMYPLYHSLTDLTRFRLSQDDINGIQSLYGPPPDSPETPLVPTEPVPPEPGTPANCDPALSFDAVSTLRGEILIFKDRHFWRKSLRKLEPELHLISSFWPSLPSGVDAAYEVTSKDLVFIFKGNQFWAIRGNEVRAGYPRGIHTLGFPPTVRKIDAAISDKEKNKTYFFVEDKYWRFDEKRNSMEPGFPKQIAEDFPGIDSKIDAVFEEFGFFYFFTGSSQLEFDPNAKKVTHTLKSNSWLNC
Procedure, shortened: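 Catalytic domain of recombinant human MMP-3 was assayed with NFF-3 fluorogenic substrate in 50 mM MES pH 6.0, 10 mM CaCl₂, 0.05% Brij-35. Enzyme was 1–10 nM and substrate 4–10 μM. Enzyme was preincubated 10 min with varying inhibitor concentrations, and IC50 came from at least duplicate runs.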

Cartilage tissue = test: Inhibition of collagen degradation in bovine articular cartilage assessed as inhibition of interlukein-1alpha/oncostatin M-induced C1,C2 release measured after 11 days by ELISA; format: functional, tissue-based; settings: Bos taurus, 264 h
Procedure, shortened: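 Freshly isolated bovine articular cartilage pieces (~3 mm²) were stimulated with 5 ng/mL IL-1α plus 50 ng/mL OSM, with or without compound, for 11 days. Medium was refreshed twice weekly. Collagen degradation products in the conditioned medium were quantified by C1,2C ELISA.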

Rattus norvegicus [8] = organism: Rattus norvegicus; test: Chondroprotective activity in Sprague-Dawley rat cartilage assessed as inhibition of MMP13-mediated C1,C2 release at 0.5 mg/joint, ia measured after 24 hrs by ELISA; format: functional; procedure, shortened: as §2
Rattus norvegicus [9] = organism: Rattus norvegicus; test: Chondroprotective activity in Sprague-Dawley rat cartilage assessed as inhibition of MMP13-mediated C1,C2 release at 0.5 mg/joint, ia measured on day 14 by ELISA; format: functional; procedure, shortened: as §2

IC50 (Matrilysin): > 20 µM
IC50 [1]: > 20 µM
IC50 (Interstitial collagenase): > 20 µM
IC50 (Collagenase 3): 0.0013 µM
IC50 [3]: 7 µM
IC50 (Neutrophil collagenase): > 20 µM
IC50 [4]: > 20 µM
IC50 [5]: > 20 µM
IC50 [6]: > 20 µM
IC50 [7]: > 20 µM
IC50 (Stromelysin-1): 15 µM
IC50 (Cartilage tissue): 0.005 µM
Compound: Cc1c(C(=O)O)ccc2c1CC[C@@H]2NC(=O)c1cc(C(=O)NCc2ccc(F)c(C(F)(F)F)c2)nc2c(F)cnn12
inhibition (INH) (Rattus norvegicus [2]): 60%
inhibition (INH) (Rattus norvegicus [8]): 95%
inhibition (INH) (Rattus norvegicus [9]): 0%
